In ChEMBL document CHEMBL4837197, “A novel Hsp70 inhibitor specifically targeting the cancer-related Hsp70-Bim protein-protein interaction” (Eur J Med Chem, 2021):
Values belong to the molecule of their own block, whether it stands above or below them. Activity calls are given as the source filed them. No cut-off for these calls is given here.

Experiments:
[1] = Inhibition of FAM-Bim peptide binding to human Hsp70 NBD (1 to 383) measured after 30 mins by fluorescence polarization assay
Procedure, shortened: (§1)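 Fluorescence polarization competition. Serial dilutions of compound added to protein–probe mixture in buffer containing 0.02% sodium azide, incubated 30 min, then polarization read. Control values subtracted. IC50 from the competitive inhibition curve of polarization versus compound concentration.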

[2] = molecular target: Apoptosis regulator Bcl-2 (Homo sapiens, UniProt P10415); assay: Inhibition of FAM-Bim peptide binding to human Bcl-2 (2 to 206) measured after 30 mins by fluorescence polarization assay; procedure, shortened: as §1
[3] = system: BV-173; assay: Induction of apoptosis in human BV-173 cells transfected with Hsp70 shRNA at 3 uM by AnnexinV staining method; format: functional, cell-based
Procedure, shortened: (§2)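 Stable clones of BV173 carrying non-silencing, Hsp70 or Bim shRNA, treated at 3 µM for 48 h. Apoptosis scored by Annexin V-FITC staining and flow cytometry. n = 3 independent samples, mean ± s.e.m.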

[4] = system: BV-173; assay: Induction of apoptosis in human BV-173 cells transfected with Bim shRNA at 3 uM by AnnexinV staining method; format: functional, cell-based; procedure, shortened: as §2
[5] = system: BV-173; assay: Induction of apoptosis in human BV-173 cells by AnnexinV-FITC/PI staining based flow cytometric analysis; format: functional, cell-based
Procedure, shortened: (§3)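 Cells treated with inhibitor for 48 h (DMSO stocks diluted in medium), washed in PBS with 1% bovine calf serum, stained with FITC–Annexin V (1:40) for 10 min in the dark at room temperature, and analysed by flow cytometry. EC50 is the concentration giving 50% apoptosis. Culture conditions: BV173 and KCL22 in RPMI 1640, HEK293 in DMEM, BaF3 in RPMI 1640 with 10 ng/ml mouse IL-3, all with 10% FBS at 37 °C, 5% CO2.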

[6] = system: KCL-22; assay: Inhibition of Hsp70/Bim protein protein interaction in human KCL-22 cells assessed as decrease in Raf-1 phosphorylation at 3 uM by Western blot analysis; format: cell-based
Procedure, shortened: (§4)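 BV173 and KCL22 cells treated at 3 µM, with DMSO as vehicle. Lysed in RIPA with protease/phosphatase inhibitor for 30 min on ice and protein measured by BCA. 150–250 µg resolved by SDS-PAGE and blotted for AKT, pAKT, Raf-1 and pRaf-1, with β-actin loading control.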

[7] = Binding affinity to human Hsp70 NBD (1 to 383) assessed as dissociation constant measured by isothermal titration calorimetry assay
Procedure, shortened: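 ITC: binding isotherms integrated to give enthalpy change against ligand molar ratio, fitted with a one-set-of-sites model. Kd taken from the slope of the central linear part of the fractional saturation curve. Three independent experiments.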

[8] = system: BaF3; assay: Induction of apoptosis in mouse BaF3 cells by AnnexinV-FITC/PI staining based flow cytometric analysis; format: cell-based; procedure, shortened: as §3
[9] = system: BV-173; assay: Induction of apoptosis in human BV-173 cells transfected with Hsp70 shRNA assessed as cleaved PARP at 3 uM by Western blot analysis; format: functional, cell-based
Procedure, shortened: (§5)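 Stable non-silencing, Hsp70 or Bim shRNA BV173 clones treated at 3 µM. Lysed in RIPA with protease/phosphatase inhibitors, 150–250 µg protein resolved by SDS-PAGE, and PARP cleavage detected by immunoblot. n = 3 independent samples.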

[10] = system: BV-173; assay: Inhibition of Hsp70/Bim protein protein interaction in human BV-173 cells assessed as decrease in Akt expression at 3 uM by Western blot analysis; format: cell-based; procedure, shortened: as §4
[11] = system: KCL-22; assay: Inhibition of Hsp70/Bim protein protein interaction in human KCL-22 cells assessed as decrease in Akt phosphorylation at 3 uM by Western blot analysis; format: cell-based; procedure, shortened: as §4
[12] = molecular target: Stress-70 protein, mitochondrial (Homo sapiens) (UniProt P38646); assay: Competitive binding affinity to Mortalin in human BV-173 cell lysate up to 10 uM by pull-down/Western blot analysis; format: subcellular; conditions: dose microM <=10
Procedure, shortened: (§6)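 BV173 cell lysate incubated with biotin-clickable affinity probe, with or without competitor. Probe-bound proteins pulled down on streptavidin/avidin agarose after click reaction. Beads washed with 0.1% SDS and PBS, boiled 15 min in SDS loading buffer. Hsp70, Hsc70 and Mortalin detected by Western blot.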

[13] = system: BV-173; assay: Inhibition of Hsp70/Bim protein protein interaction in human BV-173 cells assessed as decrease in Raf-1 phosphorylation at 3 uM by Western blot analysis; format: cell-based; procedure, shortened: as §4
[14] = organism: Homo sapiens; assay: Inhibition of BimBH3-stimulated human HSP70 ATPase activity
[15] = system: BV-173; assay: Induction of apoptosis in human BV-173 cells transfected with Bim shRNA assessed as cleaved PARP at 3 uM by Western blot analysis; format: functional, cell-based; procedure, shortened: as §5
[16] = molecular target: Heat shock cognate 71 kDa protein (Homo sapiens) (UniProt P11142); assay: Competitive binding affinity to Hsc70 in human BV-173 cell lysate up to 10 uM by pull-down/Western blot analysis; format: subcellular; conditions: dose microM <=10; procedure, shortened: as §6
[17] = system: BV-173; assay: Inhibition of Hsp70/Bag3 protein protein interaction in human BV-173 cell lysate at 1 to 5 uM by co-IP/Western blot analysis; format: subcellular; conditions: dose 1-5 µM
Procedure, shortened: (§7)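 BV173 cells treated at 0, 1, 3 and 5 µM. Immunoprecipitated with sepharose beads for 2 h at 4 °C. Hsp70, Bim and Bag3 probed by Western blot with β-actin as loading control.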

[18] = system: BV-173; assay: Competitive binding affinity to HSP70 in human BV-173 cell lysate by pull-down/Western blot analysis; format: subcellular; procedure, shortened: as §6
[19] = system: KCL-22; assay: Induction of apoptosis in human KCL-22 cells by AnnexinV-FITC/PI staining based flow cytometric analysis; format: functional, cell-based; procedure, shortened: as §3
[20] = system: BV-173; assay: Inhibition of Hsp70/Bim protein protein interaction in human BV-173 cell lysate at 1 to 5 uM by co-IP/Western blot analysis; format: subcellular; conditions: dose 1-5 µM; procedure, shortened: as §7
[21] = system: KCL-22; assay: Inhibition of Hsp70/Bim protein protein interaction in human KCL-22 cells assessed as decrease in Raf-1 expression at 3 uM by Western blot analysis; format: cell-based; procedure, shortened: as §4
[22] = system: KCL-22; assay: Inhibition of Hsp70/Bim protein protein interaction in human KCL-22 cells assessed as decrease in Akt expression at 3 uM by Western blot analysis; format: cell-based; procedure, shortened: as §4
[23] = system: BV-173; assay: Inhibition of Hsp70/Bim protein protein interaction in human BV-173 cells assessed as decrease in Akt phosphorylation at 3 uM by Western blot analysis; format: cell-based; procedure, shortened: as §4
[24] = system: BV-173; assay: Inhibition of Hsp70/Bim protein protein interaction in human BV-173 cells assessed as decrease in Raf-1 expression at 3 uM by Western blot analysis; format: cell-based; procedure, shortened: as §4
[25] = system: HEK293; assay: Induction of apoptosis in human HEK293 cells by AnnexinV-FITC/PI staining based flow cytometric analysis; format: cell-based; procedure, shortened: as §3

Sequence of Apoptosis regulator Bcl-2 (P10415 whole entry): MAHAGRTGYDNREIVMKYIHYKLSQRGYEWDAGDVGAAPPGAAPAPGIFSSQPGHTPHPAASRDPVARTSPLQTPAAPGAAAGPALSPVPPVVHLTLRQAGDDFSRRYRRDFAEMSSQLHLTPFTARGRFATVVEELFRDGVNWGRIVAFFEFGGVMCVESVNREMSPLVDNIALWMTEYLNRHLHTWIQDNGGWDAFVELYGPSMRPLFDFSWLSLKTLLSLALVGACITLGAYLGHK
Sequence of Heat shock cognate 71 kDa protein (Homo sapiens) (P11142 2-646 limits assumed): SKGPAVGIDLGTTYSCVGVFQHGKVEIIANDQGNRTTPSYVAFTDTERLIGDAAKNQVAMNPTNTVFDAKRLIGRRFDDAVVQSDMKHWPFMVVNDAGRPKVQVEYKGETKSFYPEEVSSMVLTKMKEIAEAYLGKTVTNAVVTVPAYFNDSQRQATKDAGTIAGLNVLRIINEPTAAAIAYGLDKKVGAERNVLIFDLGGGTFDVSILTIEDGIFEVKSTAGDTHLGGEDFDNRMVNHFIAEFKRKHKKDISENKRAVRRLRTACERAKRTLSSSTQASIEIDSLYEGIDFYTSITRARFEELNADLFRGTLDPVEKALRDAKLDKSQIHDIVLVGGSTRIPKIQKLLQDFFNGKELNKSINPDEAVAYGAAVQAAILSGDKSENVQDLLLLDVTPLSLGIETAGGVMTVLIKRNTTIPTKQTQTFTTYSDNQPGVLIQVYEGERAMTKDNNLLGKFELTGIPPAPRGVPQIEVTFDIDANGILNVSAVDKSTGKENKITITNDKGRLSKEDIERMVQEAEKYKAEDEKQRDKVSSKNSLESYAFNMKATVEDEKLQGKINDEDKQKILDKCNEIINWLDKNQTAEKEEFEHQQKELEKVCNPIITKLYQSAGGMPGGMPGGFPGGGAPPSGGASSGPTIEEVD
Sequence of Stress-70 protein, mitochondrial (Homo sapiens) (P38646 whole entry): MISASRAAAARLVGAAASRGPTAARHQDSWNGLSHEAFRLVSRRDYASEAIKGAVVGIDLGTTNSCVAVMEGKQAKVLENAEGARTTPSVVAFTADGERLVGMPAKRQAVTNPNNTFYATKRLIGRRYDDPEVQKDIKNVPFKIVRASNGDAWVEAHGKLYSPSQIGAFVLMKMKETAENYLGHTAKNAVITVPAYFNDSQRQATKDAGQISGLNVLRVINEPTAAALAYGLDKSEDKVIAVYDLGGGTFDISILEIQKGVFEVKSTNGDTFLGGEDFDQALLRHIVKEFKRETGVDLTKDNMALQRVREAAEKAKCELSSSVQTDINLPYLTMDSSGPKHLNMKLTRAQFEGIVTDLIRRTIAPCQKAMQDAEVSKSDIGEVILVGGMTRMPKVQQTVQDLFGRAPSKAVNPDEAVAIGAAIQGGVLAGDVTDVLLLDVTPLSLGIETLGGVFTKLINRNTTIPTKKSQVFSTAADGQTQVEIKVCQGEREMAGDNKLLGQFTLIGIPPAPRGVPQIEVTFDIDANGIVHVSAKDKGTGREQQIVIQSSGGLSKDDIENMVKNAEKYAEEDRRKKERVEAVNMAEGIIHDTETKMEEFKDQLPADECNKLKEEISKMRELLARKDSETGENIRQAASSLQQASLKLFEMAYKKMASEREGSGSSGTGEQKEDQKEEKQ

IC50 [1]: > 20 µM
SMILES: CC1(C)CCC(CN2CCN(c3ccc(C(=O)NS(=O)(=O)c4ccc(NCC5CCOCC5)c([N+](=O)[O-])c4)c(Oc4cnc5[nH]ccc5c4)c3)CC2)=C(c2ccc(Cl)cc2)C1 [VENETOCLAX]

IC50 [1]: 7.7 µM
IC50 [2]: 1.8 µM
SMILES: N#CC1=C(C#N)c2ccc(Sc3ccccc3)c3cccc(c23)C1=O

IC50 [1]: 18.5 µM
IC50 [2]: 14.8 µM
SMILES: N#CC1=C(C#N)c2ccc(NCc3ccccc3)c3cccc(c23)C1=O

IC50 [1]: 13.2 µM
IC50 [2]: 16 µM
SMILES: CCCCNC1=C(C#N)C(=O)c2cccc3c(SC4CCCCC4)ccc1c23

IC50 [1]: > 20 µM
IC50 [2]: > 20 µM
SMILES: N#CC1=C(C#N)c2ccc(NC3CCCCC3)c3cccc(c23)C1=O

IC50 [1]: 0.81 µM
IC50 [2]: 9.6 µM
SMILES: N#CC1=C(NCCO)c2ccc(SC3CCCCC3)c3cccc(c23)C1=O

The next lines start with the molecule.

SMILES: N#CC1=C(C#N)c2ccc(NCCO)c3cccc(c23)C1=O
IC50 [1]: 15.2 µM
IC50 [2]: > 20 µM

SMILES: N#CC1=C(NCCC(N)=O)c2ccc(SC3CCCCC3)c3cccc(c23)C1=O
IC50 [1]: 1 µM
IC50 [2]: 13.5 µM

SMILES: N#CC1=C(C#N)c2ccc(SC3CCCCC3)c3cccc(c23)C1=O
IC50 [1]: 1.7 µM
IC50 [2]: 8.6 µM

SMILES: CC(C)c1ccc(Sc2ccc3c4c(cccc24)C(=O)C(C#N)=C3C#N)cc1
IC50 [1]: 4.4 µM
IC50 [2]: 2.8 µM

SMILES: COc1ccc(Sc2ccc3c4c(cccc24)C(=O)C(C#N)=C3C#N)cc1
IC50 [1]: 4.5 µM
IC50 [2]: 6.1 µM

SMILES: N#CC1=C(C#N)c2ccc(N3CCSCC3)c3cccc(c23)C1=O
IC50 [1]: > 20 µM
IC50 [2]: 0.8 µM

SMILES: N#CC1=C(C#N)c2ccc(SC3CCCC3)c3cccc(c23)C1=O
IC50 [1]: 3.2 µM
IC50 [2]: 8.4 µM

SMILES: N#CC1=C(NCCN2CCOCC2)c2ccc(SC3CCCCC3)c3cccc(c23)C1=O
Activity [3]: Active
Activity [4]: Active
EC50 [5]: 1.4 µM
inhibition [6]: Active
Kd [7]: 0.96 µM
EC50 [8]: > 15 µM
Activity [9]: Active
inhibition [10]: Active
inhibition [11]: Active
IC50 [1]: 0.45 µM
Activity [12]: Active
inhibition [13]: Active
inhibition [14]: Active
Activity [15]: Active
Activity [16]: Active
inhibition [17]: inactive
Activity [18]: Dose-Dependent Effect
EC50 [19]: 2.6 µM
inhibition [20]: Active
inhibition [21]: Active
inhibition [22]: Active
inhibition [23]: Active
inhibition [24]: Active
EC50 [25]: > 15 µM
IC50 [2]: 18.7 µM

SMILES: N#CC1=C(NCC2CCCCC2)c2ccc(SC3CCCCC3)c3cccc(c23)C1=O
IC50 [1]: 8.4 µM
IC50 [2]: 4.8 µM

SMILES: N#CC1=C(C#N)c2ccc(Sc3ccc(Br)cc3)c3cccc(c23)C1=O
IC50 [1]: 2.5 µM
IC50 [2]: 0.7 µM

SMILES: N#CC1=C(NCc2ccccc2)c2ccc(SC3CCCCC3)c3cccc(c23)C1=O
IC50 [1]: 10.5 µM
IC50 [2]: 5.2 µM
